{
  "source": "paper PMC5532717",
  "about": "(ACS Central Science, 2017)",
  "key": {"human β-glucosidase GBA1": {"biological_target": "T1, human β-glucosidase GBA1 (Homo sapiens, UniProt P04062, R534H)", "T1 sequence (P04062 40-536 R534H)": "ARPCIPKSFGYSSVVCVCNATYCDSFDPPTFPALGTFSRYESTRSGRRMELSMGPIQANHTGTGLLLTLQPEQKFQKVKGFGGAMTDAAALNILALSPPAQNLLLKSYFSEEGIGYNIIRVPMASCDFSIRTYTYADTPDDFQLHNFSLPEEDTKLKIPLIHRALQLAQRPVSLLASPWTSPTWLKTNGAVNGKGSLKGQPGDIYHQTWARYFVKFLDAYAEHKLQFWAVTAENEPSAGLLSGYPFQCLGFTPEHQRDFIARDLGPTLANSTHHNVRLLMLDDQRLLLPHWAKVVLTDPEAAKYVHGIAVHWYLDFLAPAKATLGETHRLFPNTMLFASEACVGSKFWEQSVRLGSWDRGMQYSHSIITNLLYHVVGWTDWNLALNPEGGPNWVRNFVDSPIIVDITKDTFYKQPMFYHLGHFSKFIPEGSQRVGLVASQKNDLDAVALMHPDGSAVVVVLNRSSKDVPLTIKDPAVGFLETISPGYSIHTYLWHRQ", "experiment": "In vitro apparent IC50, recombinant GBA1", "assay_type": "biochemical", "procedure,_shortened": "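Recombinant human GBA1 (Cerezyme) preincubated with a range of test compound concentrations for 30 min at 37 °C, then added to 4-MU-Glc substrate mixture to measure residual activity. Reaction quenched with 1 M NaOH–glycine (pH 10.3); 4-MU fluorescence read at λEX 366 / λEM 445 nm. Apparent IC50 is the mean of three technical replicates.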"}, "human α-glucosidase GAA": {"biological_target": "human α-glucosidase GAA (Homo sapiens, UniProt P10253)", "experiment": "In vitro apparent IC50, recombinant GAA", "assay_type": "biochemical", "procedure,_shortened": "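The enzyme source was GBA2-overexpressing HEK293T lysate or recombinant human GAA. It was preincubated 30 min at 37 °C with a range of test compound concentrations, then transferred into 4-MU glucoside substrate mixture to measure residual activity. Quenched with 1 M NaOH–glycine pH 10.3; 4-MU fluorescence at λex 366/λem 445 nm. Apparent IC50 is the mean of three technical replicates.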"}, "GBA1": {"biological_target": "T2, GBA1 (Mus musculus, UniProt P17439)", "T2 sequence (P17439 20-515)": "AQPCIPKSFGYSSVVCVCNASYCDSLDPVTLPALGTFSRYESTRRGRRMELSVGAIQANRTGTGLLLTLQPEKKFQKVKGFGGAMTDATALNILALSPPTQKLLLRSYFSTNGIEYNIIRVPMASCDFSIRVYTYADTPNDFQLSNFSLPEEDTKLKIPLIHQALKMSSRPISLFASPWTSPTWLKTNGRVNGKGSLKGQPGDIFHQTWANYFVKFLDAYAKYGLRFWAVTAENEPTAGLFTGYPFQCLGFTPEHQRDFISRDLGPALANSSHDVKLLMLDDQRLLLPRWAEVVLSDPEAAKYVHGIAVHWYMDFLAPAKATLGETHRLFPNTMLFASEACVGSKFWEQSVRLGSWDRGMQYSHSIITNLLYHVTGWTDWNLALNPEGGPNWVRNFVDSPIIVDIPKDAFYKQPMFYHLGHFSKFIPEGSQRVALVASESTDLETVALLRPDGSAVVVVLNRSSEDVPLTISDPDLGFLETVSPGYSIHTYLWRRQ", "experiment": "Competitive ABPP against probe 13 in mouse gastrointestinal lysate", "assay_type": "biochemical", "conditions": "mouse intestine lysate, 1 h at 37 °C", "procedure,_shortened": "(§1)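 Mixed mouse duodenum, jejunum and ileum homogenates were made in 25 mM potassium phosphate pH 6.5 with protease inhibitors (40 μg protein). Held 5 min on ice in McIlvaine buffer pH 4 or 7. Incubated 1 h at 37 °C with test compound (final 150 to 0.005 μM, plus 0), then probe 13 for 30 min at 37 °C. Boiled in Laemmli buffer, 10% SDS–PAGE, Cy5 fluorescence scan.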"}, "[1]": {"experiment": "Solvolytic stability in McIlvaine buffer pH 4.0 by NMR", "assay_type": "physicochemical", "conditions": "McIlvaine buffer pH 4.0, room temperature, 24 h, 1H NMR"}, "GBA3": {"biological_target": "T3, GBA3 (Homo sapiens, UniProt Q9H227)", "T3 sequence (Q9H227 1-469)": "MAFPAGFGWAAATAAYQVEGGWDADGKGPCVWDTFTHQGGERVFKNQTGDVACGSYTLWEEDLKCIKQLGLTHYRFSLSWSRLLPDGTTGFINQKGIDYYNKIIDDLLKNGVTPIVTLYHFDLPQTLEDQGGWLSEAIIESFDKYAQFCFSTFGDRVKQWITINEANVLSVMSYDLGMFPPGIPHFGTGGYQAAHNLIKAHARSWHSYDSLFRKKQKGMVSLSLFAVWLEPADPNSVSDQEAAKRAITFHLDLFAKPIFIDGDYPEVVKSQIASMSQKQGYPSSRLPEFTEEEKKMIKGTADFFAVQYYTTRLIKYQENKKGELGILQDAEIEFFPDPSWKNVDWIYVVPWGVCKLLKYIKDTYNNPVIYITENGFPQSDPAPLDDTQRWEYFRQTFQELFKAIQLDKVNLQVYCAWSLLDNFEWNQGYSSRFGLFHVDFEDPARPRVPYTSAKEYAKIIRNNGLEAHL", "experiment": "Competitive ABPP against β-glucosidase probe 14, GBA3+ HEK293T lysate", "assay_type": "biochemical", "conditions": "5 from 30 to 0 μM, 1 h at 37 °C, pH 6.0"}, "GAA [2]": {"biological_target": "GAA (Homo sapiens, UniProt P10253)", "experiment": "Competitive ABPP against probe 13 in fibroblast lysates, pH 4", "assay_type": "biochemical", "conditions": "pH 4, preincubation 15, 30 or 60 min", "procedure,_shortened": "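Human normal dermal fibroblast homogenate (17.6 μg total protein) in 150 mM McIlvaine buffer for 5 min on ice, at pH 4 for GAA and pH 7 for GANAB. Exposed to test compound for 15, 30 or 60 min at 37 °C, then labeled with Cy5 aziridine probe 13 for 30 min at 37 °C. Denatured at 98 °C, 10% SDS–PAGE, Cy5 in-gel fluorescence scan.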"}, "GAA [3]": {"biological_target": "GAA (Mus musculus, UniProt P70699)", "sequence (P70699 70-953)": "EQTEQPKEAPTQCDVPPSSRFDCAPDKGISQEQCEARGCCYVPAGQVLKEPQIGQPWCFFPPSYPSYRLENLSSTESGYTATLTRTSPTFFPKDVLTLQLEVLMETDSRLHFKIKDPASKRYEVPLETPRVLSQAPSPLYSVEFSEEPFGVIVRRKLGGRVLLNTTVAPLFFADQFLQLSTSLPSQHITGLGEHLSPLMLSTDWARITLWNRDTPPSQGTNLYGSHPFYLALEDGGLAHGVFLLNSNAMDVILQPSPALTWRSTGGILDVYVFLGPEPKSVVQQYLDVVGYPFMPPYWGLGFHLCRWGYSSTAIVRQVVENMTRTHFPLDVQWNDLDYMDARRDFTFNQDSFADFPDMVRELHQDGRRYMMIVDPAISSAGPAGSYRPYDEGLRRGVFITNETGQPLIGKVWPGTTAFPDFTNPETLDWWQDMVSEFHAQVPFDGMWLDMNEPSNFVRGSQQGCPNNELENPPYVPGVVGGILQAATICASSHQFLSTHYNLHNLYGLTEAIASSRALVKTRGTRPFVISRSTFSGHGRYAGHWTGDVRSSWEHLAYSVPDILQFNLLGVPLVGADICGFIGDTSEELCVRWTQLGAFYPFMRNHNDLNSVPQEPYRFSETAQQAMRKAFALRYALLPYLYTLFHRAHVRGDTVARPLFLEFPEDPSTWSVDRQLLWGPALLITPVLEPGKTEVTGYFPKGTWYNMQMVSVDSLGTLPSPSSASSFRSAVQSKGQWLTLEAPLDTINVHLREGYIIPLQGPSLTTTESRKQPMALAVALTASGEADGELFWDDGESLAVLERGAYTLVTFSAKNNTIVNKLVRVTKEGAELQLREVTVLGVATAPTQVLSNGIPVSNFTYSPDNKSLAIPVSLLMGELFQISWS", "experiment": "Competitive ABPP against probe 13 in mouse gastrointestinal lysate", "assay_type": "biochemical", "conditions": "mouse intestine lysate, 1 h at 37 °C", "procedure,_shortened": "as §1"}},
  "data": [
    {"smiles": "O=S1(=O)O[C@@H]2[C@H](O)[C@@H](O)[C@H](O)[C@@H](CO)[C@@H]2O1", "note": "[Compound 5, 1,6-epi-cyclophellitol cyclosulfate]", "values": [
      {"measurement": "IC50", "setting": "human β-glucosidase GBA1", "value": "> 100000", "unit": "nM"},
      {"measurement": "IC50", "setting": "human α-glucosidase GAA", "value": "82 ± 1", "unit": "nM"},
      {"measurement": "competition of off-target probe 13 labeling of GBA1", "setting": "GBA1", "value": "not outcompeted"},
      {"measurement": "solvolytic stability (spontaneous hydrolysis)", "setting": "[1]", "value": "no spontaneous hydrolysis"},
      {"measurement": "inhibition of probe 14 labeling of GBA3", "setting": "GBA3", "value": "no inhibition"},
      {"measurement": "inhibition of probe 13 labeling of GAA", "setting": "GAA [2]", "value": "time dependent inhibition"},
      {"measurement": "inhibition of probe 13 labeling of GAA", "setting": "GAA [3]", "value": "inhibited"}
    ]}
  ]
}
